Measurements taken from the RNAGym collection of RNA variant scans (doi:10.1126/science.aae0568).
Fewer inactive variants are shown than the library holds.

B1: tRNA (parent)
chain: GUUCCGUUGGCGUAAUGGUAACGCGUCUCCCUCCUAAGGAGAAGACUGCGGGUUCGAGUCCCGUACGGAACG

Variants of: B1
Test: yeast fitness relative to wild type (ratio to wild type); higher = fitter; tRNA-Arg(CCU), competitive growth, 37 C, YPD
Method in brief: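 Start and end populations of a pooled competition were compared by 100-nucleotide paired-end sequencing of gene amplicons. The Saccharomyces cerevisiae strains carried tRNA-Arg(CCU) gene variants at the native genomic locus, synthesised with a 3% per-site mutation rate at 69 sites, and competed in YPD at 37°C for 24 hours in six parallel replicates. Darwinian fitness relative to wild type was based on the change in genotype frequencies. Genotypes required ≥ 100 starting reads, and estimates < 0.5 were set to 0.5.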

**Q.** With GUUCCGUUGACGUAAUCGUAACGCGUCCCGCUGCUAAGGAGAAGACUGCGGGUUCGAGUCACGUACGGUACG as the variant, how does the yeast fitness read?
**A.** ≤ 0.5

**Q.** Which yeast fitness does the source give for GUUCCGUUGACGUAAUGAUAACGCGUCUCCCUCCUGAGGAGAAGACUGCGGGUUCGAGUCCCGUACGGAACG here?
**A.** ≤ 0.5

**Q.** With GUUCCGUUGACGUAAUGAUAACGCGUCUCCCUCCUGAGGAGAAGACUGCGGGAUCGAGUCCCGUACGGAGCG as the variant, how does the yeast fitness read?
**A.** ≤ 0.5

**Q.** With GUUCCGUUGACGUAAUGAUAACGCGUCUCCCUCCUAAGGAGAAGACUGCGGGUUCGAGUCCCGUACGGCACG as the variant, how does the yeast fitness read?
**A.** ≤ 0.5

**Q.** Which yeast fitness does the source give for GUUCCGUUGACGUAAUGAUAACGCGUGUCCCUCCUAGAGAGAAGACUGCGGGUUCGAGUCCCGUACGGAACG here?
**A.** ≤ 0.5

**Q.** Which yeast fitness does the source give for GUUCCGUUGACGUAAUGAUAACGCGUGUCCCUCCUAGAGAGAAGACUGCGGGUUCGUGUCCCGUACGGAACG here?
**A.** ≤ 0.5

**Q.** With GUUCCGUUGACGUAAUGAUAACGCGUGUCCCUCCUAGAGAGAAGACUGCGGGUUCGAGUCUCGUACGGAACG as the variant, how does the yeast fitness read?
**A.** ≤ 0.5

**Q.** Which yeast fitness does the source give for GUUCCGUUGACGUAAUGAUAACGCGUCUCCCUUCUACGGUGAAGACUGCGGGUUCGAGUCCCGUACGGAACG here?
**A.** ≤ 0.5

**Q.** Which yeast fitness does the source give for GUUCCGUUGACGUAAUGAUAACGCGUCUCCCUCCUAAGGAGAAGAAUGCGGGUUCGAGUCCCGUACGGAACG here?
**A.** 0.539

**Q.** With GUUCCGUUGACGUAAUGAUAACGCGUCUCCCUCCUAAGGAGAAGACUGCGGGUUCGAGUCCUGUACGGAACG as the variant, how does the yeast fitness read?
**A.** ≤ 0.5

**Q.** For GUUCCGUUGACGUAAUGCUAACGUGUCUCGCUCCUAAGGAGAAGACUGCGGGUUCGAGUCCUGUACGGAACG, which yeast fitness is on record?
**A.** ≤ 0.5

**Q.** Which yeast fitness does the source give for GUUCCGUUGACGUAAUGGUAACACGUCUCCCUCCUAAGGAGAAGGCUGCGGGUUCGAGUCCCGUACGGAACG here?
**A.** ≤ 0.5

**Q.** For GUUCCGUUGACGUAAUGGUAACACGUCUCCCUCCGAAGGAGAAGACUGCGGGUUCGAGUCCCGUACGGAACG, which yeast fitness is on record?
**A.** ≤ 0.5

**Q.** For GUUCCGUUGACGUAAUGGUAACCCGUCUUCCUCCUCAGGAGAAGACUGCGGGUUCGUGUCCCAUACGGAACG, which yeast fitness is on record?
**A.** ≤ 0.5

**Q.** For GUUCCGUUGACGUAAUGGUAACCCGUCUUCCUCCUCAGGAGAAGACUGGGGGUUCGAGUCCCGUACGGAACG, which yeast fitness is on record?
**A.** 0.53

**Q.** For GUUCCGUUGACGUAAUGGUAACCCGUCUUCCUCCUCAGGAGAAGACUGGGGGUUCGAGUCCCGUACGGAUCG, which yeast fitness is on record?
**A.** 0.542

**Q.** Which yeast fitness does the source give for GUUCCGUUGACGUAAUGGUAACCCGUCUCCCUCCUAAGGAGAAGACUGCGGGUUCGAGUCGCGUACGGAACG here?
**A.** ≤ 0.5

**Q.** Which yeast fitness does the source give for GUUCCGUUGACGUAAUGGUAACGCAUCUCCCUCCUAAGGAGAAGACUGCGGGUUCGAGUCCCGUACGGAACG here?
**A.** 0.862

**Q.** With GUUCCGUUGACGUAAUGGUAACGCAUCUCCCUCCUAAGGCGAAGACUGCGGGUUGGAGUCACGUACGGAACG as the variant, how does the yeast fitness read?
**A.** ≤ 0.5

**Q.** With GUUCCGUUGACGUAAUGGUAACGCAUCUGCUUCCUAAGGAGAAGACUGCGGGUUCGAGUCCCGUACGGAACG as the variant, how does the yeast fitness read?
**A.** ≤ 0.5

**Q.** With GUUCCGUUGACGUAAUGGUAACGCAUCUCCCUCCUAAGGACAAGACUGCGGGUUCGGGUCCCGUACGGAACG as the variant, how does the yeast fitness read?
**A.** ≤ 0.5

**Q.** With GUUCCGUUGACGUAAUGGUAACGCAUCUCCCUCCUAAGGACAAGACUGCGGGUGCGAGUCUCGUACGGAACG as the variant, how does the yeast fitness read?
**A.** 0.551

**Q.** For GUUCCGUUGACGUAAUGGUAACGCAUCUCCCUCCUAAGGAGAAGACCGCGGGUUCGAGUCCCGUACGGAACG, which yeast fitness is on record?
**A.** ≤ 0.5

**Q.** For GUUCCGUUGACGUAAUGGUAACGCCUCUCCCUCCUAAGGAGAAGACUGGGGGUUCGAGUCCCGUACGGAACG, which yeast fitness is on record?
**A.** 0.603

**Q.** With GUUCCGUUGACGUAAUGGUAACGCGUCUCCCUCCUAACGAGAAGACUGCGGGUUCGAGUCCCGUACGGAACG as the variant, how does the yeast fitness read?
**A.** 0.549

**Q.** With GUUCCGUUGACGUAAUGGUAACGCGUCUCCCUCCUAACGAGAAGACUGCGGGUUCGGGUCCCGUACGGAACG as the variant, how does the yeast fitness read?
**A.** ≤ 0.5

**Q.** For GUUCCGUUGACGUAAUGGUAACGCGUCUCCCUCCUAACGAGAAGAAUGCGGGUUCGAGUCCGGUAUGGAACG, which yeast fitness is on record?
**A.** ≤ 0.5

**Q.** With GUUCCGUUGACGUAAUGGUAACGCGUCUCCCUCCUAAGCAGAAGACUGCGGGUUCGAGUCCCGUACGGAACG as the variant, how does the yeast fitness read?
**A.** 0.763

**Q.** Which yeast fitness does the source give for GUUCCGUUGACGUAAUGGUAACGCGUCUCCCUCCUAAGCAGAAGACUGCGGGUUCGAGUCCUAUACGGAUCG here?
**A.** ≤ 0.5

**Q.** For GUUCCGUUGACGUAAUGGUAACGCGUCUCCCUCCUAAGUAGAAGACUGCGGGUUCGCGUCCCGUACGGAUCG, which yeast fitness is on record?
**A.** ≤ 0.5

**Q.** With GUUCCGUUGACGUAAUGGUAACGCGUCUCCCUCCUAAGGAAAAGACUGCGGGUUCGAGUCCCGUACGGAACG as the variant, how does the yeast fitness read?
**A.** 0.661

**Q.** For GUUCCGUUGACGUAAUGGUAACGCGUCUCCCUCCUAAGGAAAAGACUGCGGGUUCGAGUGCCGUGCGGAACG, which yeast fitness is on record?
**A.** 0.529

**Q.** For GUUCCGUUGACGUAAUGGUAACGCGUCUCCCUCCUAAGGACAAGACUGCGGGUUCGAGUCCCGUACGGAACG, which yeast fitness is on record?
**A.** 0.717

**Q.** Which yeast fitness does the source give for GUUCCGUUGACGUAAUGGUAACGCGUCUCCCUCCUAAGGACAAGACUGCGGGUUCGAGUCGCGUACGGAACG here?
**A.** ≤ 0.5

**Q.** With GUUCCGUUGACGUAAUGGUAACGCGUCUCCCUCCUAAGGAGAAAACUGCGGGUUCGAGUCCCGUACGGAACG as the variant, how does the yeast fitness read?
**A.** 0.786

**Q.** With GUUCCGUUGACGUAAUGGUAACGCGUCUCCCUCCUAAGGAGAAAACUGCGGGUCCGAGUCUCGUACGGCACG as the variant, how does the yeast fitness read?
**A.** 0.638

**Q.** Which yeast fitness does the source give for GUUCCGUUGACGUAAUGGUAACGCGUCUCCCUCCUAAGGAGAAAACUGCGGGUCCGAGUCUCGUACAGAACG here?
**A.** ≤ 0.5

**Q.** Which yeast fitness does the source give for GUUCCGUUGACGUAAUGGUAACGCGUCUCCCUCCUAAGGAGAACACUGCGGGUUCGAGUCCCGUACGGAACG here?
**A.** 0.79
